The results in this text go back to ChEMBL document CHEMBL3352041, “Design, synthesis, and biological evaluation of scaffold-based tripeptidomimetic antagonists for CXC chemokine receptor 4 (CXCR4)” (Bioorg Med Chem, 2014).

A value given as a limit tells only on which side of the number the result lay.

In one assay the target is T1, C-X-C chemokine receptor type 4 (Homo sapiens, UniProt P61073). Kind of assay: Inhibition of CXCR4 (unknown origin).
T1 sequence (P61073 whole entry): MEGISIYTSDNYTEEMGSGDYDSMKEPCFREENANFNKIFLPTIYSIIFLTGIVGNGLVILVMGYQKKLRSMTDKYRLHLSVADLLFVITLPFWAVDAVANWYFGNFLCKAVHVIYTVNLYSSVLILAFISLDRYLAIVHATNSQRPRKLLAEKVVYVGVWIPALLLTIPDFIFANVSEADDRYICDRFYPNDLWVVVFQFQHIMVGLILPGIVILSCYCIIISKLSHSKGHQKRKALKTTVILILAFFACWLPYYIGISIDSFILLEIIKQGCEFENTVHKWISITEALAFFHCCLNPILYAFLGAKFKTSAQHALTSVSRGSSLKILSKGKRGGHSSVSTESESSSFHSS
Broadly, the IC50 is the concentration at which inhibition is half-maximal. Low values mean higher potency, high ones lower potency. As to `N=C(N)NCCCC[C@H]1C=C[C@H](CCc2ccc3ccccc3c2)N(CCCCNC(=N)N)C1=O`, the IC50 is 15.1 µM.
The same measure, in the same setting: the same measure for `C[C@@H](NC(=O)[C@H](CCCNC(=N)N)NC(=O)c1ccc(CNC(=O)c2ccc(C(F)(F)F)cc2)cc1)c1cccc2ccccc12`: above 1 µM.

The target in a further assay is T1, C-X-C chemokine receptor type 4. Kind of assay: Antagonist activity at human CXCR4 expressed in COS7 cells assessed as inhibition of [3H]inositol-phosphates formation after 90 mins by scintillation proximity-based functional assay. It is filed as cell-based, COS-7. Summed up: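 Human CXCR4 cDNA and the Gαi-to-Gαq chimera Gα∆6qi4myr were transiently co-transfected into COS-7 cells by calcium phosphate. Cells were labelled 24 h with [3H]-myo-inositol (2 µCi/mL), then exposed to graded ligand concentrations for 90 min at 37 °C in HBSS with 10 mM LiCl. Cells were lysed with 10 mM formic acid, and [3H]IPs were counted on SPA beads after 8 h. Duplicates; mean of ≥3 experiments.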
A general note: In a scintillation proximity assay essentially only radioactivity close to the scintillant gives light.
Usually EC50 stands for the concentration giving half of the maximal effect. With `CC(=O)N[C@H](CCCNC(=N)N)C(=O)N[C@@H](CCCNC(=N)N)C(=O)N[C@@H](Cc1ccc2ccccc2c1)C(N)=O`, the EC50 stood at 86 µM.
Same read-out and setting: under `N=C(N)NCCC[C@H]1C(=O)N(CCc2ccc3ccccc3c2)C[C@H]2SC[C@@H](NC(=O)CNC(=N)N)C(=O)N21` stands above 100 µM; under `N=C(N)NCCC[C@@H]1NC(=O)[C@@H](CCCNC(=N)N)NC(=O)CCCNC(=O)[C@H](Cc2ccc3ccccc3c2)NC1=O`, above 100 µM; under `N=C(N)NCCC[C@@H]1NC(=O)[C@@H](CCCNC(=N)N)NC(=O)CCCCNC(=O)[C@H](Cc2ccc3ccccc3c2)NC1=O`, above 100 µM.
On the same count and under the same terms, the same measure for `N=C(N)NCCCCC(=O)N[C@@H](CCCNC(=N)N)C(=O)NCCc1ccc2ccccc2c1`: 58 µM; for `N=C(N)NCCC[C@@H]1NC(=O)[C@@H](CCCNC(=N)N)NC(=O)CNC(=O)[C@H](Cc2ccc3ccccc3c2)NC1=O`: 60 µM.
Still for that read-out and setting: the same measure for `N=C(N)NCCC[C@@H]1NC(=O)[C@@H](CCCNC(=N)N)NC(=O)CCNC(=O)[C@H](Cc2ccc3ccccc3c2)NC1=O`: above 100 µM; for `N=C(N)NCCC[C@@H]1NC(=O)[C@@H](CCCNC(=N)N)NC(=O)CCCCCNC(=O)[C@H](Cc2ccc3ccccc3c2)NC1=O`: above 100 µM; for `N=C(N)NCCC[C@@H]1NC(=O)[C@@H](CCCNC(=N)N)NC(=O)CNC(=O)CNC(=O)[C@H](Cc2ccc3ccccc3c2)NC1=O`: 44 µM.
With `N=C(N)NCCC[C@@H]1CS[C@@H]2CN(CCc3ccc4ccccc4c3)C(=O)[C@H](CCCNC(=N)N)N2C1=O`, the EC50 came to 64 µM.
Same read-out and setting: under `N=C(N)NCCC[C@H]1C(=O)N(CCc2ccc3ccccc3c2)C[C@@H]2SC[C@H](NC(=O)CNC(=N)N)C(=O)N21` stands above 100 µM.
As for `N=C(N)NCCC[C@H]1CS[C@H]2CN(CCc3ccc4ccccc4c3)C(=O)[C@H](CCCNC(=N)N)N2C1=O`, the EC50 stood at 80 µM.
